What is called pIC50 is the negative decadic logarithm of the IC50, by convention in mol/L. Broadly, the pKd is −log10 of the Kd, conventionally taken in molar units.

Structures are written as SMILES. pIC50, pKd: −log10 of the molar value. Bounds are passed on as bounds.

From ChEMBL document CHEMBL4819118, “Rational modification, synthesis and biological evaluation of N-substituted phthalazinone derivatives designed to target interleukine-15 protein” (Bioorg Med Chem, 2021) come the findings set out here.

Assay [1] addresses Interleukin-2 (Homo sapiens, UniProt P60568). As to the kind of experiment: Inhibition of IL2-induced STAT5 phosphorylation in human NK92 cells incubated for 30 mins followed by IL-2 stimulation and measured after 1 hr by alphascreen assay. (In Alpha technology, singlet oxygen from a donor bead excites a nearby acceptor bead.)
Assay [2] has as its target T1, Interleukin-15 (Homo sapiens, UniProt P40933). In words: Binding affinity to recombinant human IL-15 assessed as dissociation constant by SPR analysis. The note with it: for pKd: read-out: Kd. An outline of the steps:
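IL-15 covalently immobilized on sensor chip; compounds flowed at increasing concentrations and binding monitored by surface plasmon resonance; Kd derived from direct interaction.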
Background: SPR reads the build-up and loss of mass on a sensor chip optically.

The target of assay [3] is T1, Interleukin-15. In words: Inhibition of IL-15-induced STAT5 phosphorylation in human NK92 cells incubated for 30 mins followed by IL-15 stimulation and measured after 1 hr by alphascreen assay.

Sequence of Interleukin-2 (P60568 whole entry): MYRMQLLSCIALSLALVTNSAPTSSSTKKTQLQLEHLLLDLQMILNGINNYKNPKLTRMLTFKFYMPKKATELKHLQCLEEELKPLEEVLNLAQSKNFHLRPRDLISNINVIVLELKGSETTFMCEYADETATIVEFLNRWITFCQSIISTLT
T1 sequence (P40933 whole entry): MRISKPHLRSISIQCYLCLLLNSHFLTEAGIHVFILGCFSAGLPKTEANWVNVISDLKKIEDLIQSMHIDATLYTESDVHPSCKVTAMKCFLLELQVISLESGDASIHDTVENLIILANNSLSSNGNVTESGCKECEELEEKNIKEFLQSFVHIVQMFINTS

In assay [1], `Cn1c(Cc2nn(CCCO)c(=O)c3ccccc23)nnc1SCC(=O)Nc1ccc(Cl)cc1Cl` gave a negative logarithm of the IC50 (pIC50) of under 4.52.
Take `Cn1c(Cc2nn(C)c(=O)c3ccccc23)nnc1SCCCCCCCC(=O)Nc1ccc(C(=O)c2ccccc2)cc1`: in assay [2], the negative-log Kd (pKd) is 5.46. The pIC50 in assay [1] is 7.10; in assay [3], 7.30.
As for `Cn1nc(Cc2nnc(SCCCCCCCC(=O)Nc3ccc(Cl)cc3Cl)n2CCC=O)c2ccccc2c1=O`, the pKd in assay [2] was 5.23. In addition, the negative logarithm of the IC50 (pIC50) in assay [1] was 6.02; in assay [3], 6.15.
For `Cn1nc(Cc2nnc(SCC(=O)Nc3ccc(Cl)cc3Cl)n2CCCO)c2ccccc2c1=O`, the pIC50 in assay [1] and in assay [3] was under 4.52 each time.
On to `Cn1c(Cc2nn(C)c(=O)c3ccccc23)nnc1SCC(=O)Nc1ccc(Cl)cc1Cl`, for which the negative-log IC50 (pIC50) was 5.11 in assay [1] and 5.35 in assay [3].
In the same order, the values of `CCOC(CCn1c(Cc2nn(C)c(=O)c3ccccc23)nnc1SCC(=O)Nc1ccc(Cl)cc1Cl)OCC` are under 4.52 and under 4.52.
In the same order, the values of `Cn1nc(Cc2nnc(SCCCCCCCC(=O)Nc3ccc(Cl)cc3Cl)n2CCCO[Si](C)(C)C(C)(C)C)c2ccccc2c1=O` are under 4.52 and under 4.52.
For `Cn1nc(Cc2nnc(SCC(=O)Nc3ccc(Cl)cc3Cl)n2CCC(=O)O)c2ccccc2c1=O` the same measures were under 4.52 and under 4.52.
As to `Cn1nc(Cc2nnc(SCCCCCCCC(=O)Nc3ccc(Cl)cc3Cl)n2CCCO)c2ccccc2c1=O`, the pIC50 in assay [1] and in assay [3] was under 4.52 in each case.
For the compound `Cn1c(Cc2nn(CCC3OCCO3)c(=O)c3ccccc23)nnc1SCC(=O)Nc1ccc(Cl)cc1Cl`, the pIC50 in assay [1] was under 4.52.
As for `Cn1c(Cc2nn(C)c(=O)c3ccccc23)nnc1SCCCCCCCC(=O)Nc1ccc(Cl)cc1Cl`, the pKd in assay [2] is 5.89. Also, the pIC50 in assay [1] is 6.46; in assay [3] it was 6.72.
For `Cn1nc(Cc2nnc(SCCCCCCCC(=O)Nc3ccc(Cl)cc3Cl)[nH]2)c2ccccc2c1=O` the same measures were 5.62, 6.35 and 6.55.
As to `Cn1c(Cc2nn(CCCO[Si](C)(C)C(C)(C)C)c(=O)c3ccccc23)nnc1SCCCCCCCC(=O)Nc1ccc(Cl)cc1Cl`, the pIC50 in assay [1] and in assay [3] was under 4.52 in each case.
On to `Cn1c(Cc2nn(CCC=O)c(=O)c3ccccc23)nnc1SCCCCCCCC(=O)Nc1ccc(Cl)cc1Cl`, for which the pKd in assay [2] was 5.11. The pIC50 in assay [1] is 4.66; in assay [3] it was 4.83.
In the case of `Cn1c(Cc2nn(CCC(=O)O)c(=O)c3ccccc23)nnc1SCCCCCCCC(=O)Nc1ccc(Cl)cc1Cl`, in assay [3], the negative logarithm of the IC50 (pIC50) was under 4.52.
As for `Cn1c(Cc2nn(CCCO)c(=O)c3ccccc23)nnc1SCCCCCCCC(=O)Nc1ccc(Cl)cc1Cl`, in assay [2], the negative logarithm of the Kd (pKd) is 5.41. In addition, the pIC50 in assay [1] and in assay [3] was under 4.52 in each case.
In the case of `Cn1c(Cc2nn(CCC(=O)O)c(=O)c3ccccc23)nnc1SCC(=O)Nc1ccc(Cl)cc1Cl`, the pIC50 in assay [1] and in assay [3] was under 4.52 throughout.
Regarding `CN(C)CCCn1c(Cc2nn(C)c(=O)c3ccccc23)nnc1SCCCCCCCC(=O)Nc1ccc(Cl)cc1Cl`, the negative-log IC50 (pIC50) in assay [1] and in assay [3] was under 4.52 in each case.
For `CN(C)CCCn1nc(Cc2nnc(SCC(=O)Nc3ccc(Cl)cc3Cl)n2C)c2ccccc2c1=O`, the pIC50 in assay [1] and in assay [3] was under 4.52 in each case.
Regarding `Cn1c(Cc2nn(CCC=O)c(=O)c3ccccc23)nnc1SCC(=O)Nc1ccc(Cl)cc1Cl`, the pIC50 was under 4.52 in assay [1] and 4.70 in assay [3].
For `Cn1nc(Cc2nnc(SCC(=O)Nc3ccc(Cl)cc3Cl)n2CCC=O)c2ccccc2c1=O` the same measures were 5.07 and 5.38.
For `Cn1nc(Cc2nnc(SCCCCCCCC(=O)Nc3ccc(Cl)cc3Cl)n2CCC(=O)O)c2ccccc2c1=O` the same measures were 4.84 and 5.02.
Regarding `CN(C)CCCn1nc(Cc2nnc(SCCCCCCCC(=O)Nc3ccc(Cl)cc3Cl)n2C)c2ccccc2c1=O`, the pIC50 in assay [1] and in assay [3] was under 4.52 each time.
Turning to `Cn1c(Cc2n[nH]c(=O)c3ccccc23)nnc1SCCCCCCCC(=O)Nc1ccc(Cl)cc1Cl`, the Kd entry in assay [2] is listed as “Not Active”. For the same compound, the pIC50 in assay [1] was under 4.52; in assay [3], 4.70.
